For assay [1], the system named is Candida albicans. In words: Fungicidal activity against Candida albicans isolate 1 assessed as log reduction in bacterial count at 4 times MIC after drug exposure for 1 hr followed by washout measured after 48 hrs in the absence of drug by PAFE study. The format is functional. Summed up: (§1)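 Starting inoculum ~1 x 10^5 to 5 x 10^5 CFU/ml in MOPS-buffered RPMI 1640 (pH 7.0) with drug at multiples of the CLSI M27-A3 MIC. After 1 h at 35°C, cells washed and centrifuged three times at 1,400 x g for 10 min, then resuspended in warm drug-free RPMI. Shaken at 35°C and plated on SDA at 0–48 h; CFU counted after 48 h. Run twice per isolate; means.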

For assay [2], the system named is Candida albicans. Put plainly: Antifungal activity against Candida albicans assessed as time period for bacterial regrowth inhibition after 1 hr drug exposure. The format is functional.
For assay [3], the system named is Candida parapsilosis. In words: Fungicidal activity against Candida parapsilosis isolate 1 assessed as log reduction in bacterial count at 16 times MIC after drug exposure for 1 hr followed by washout measured after 48 hrs in the absence of drug by PAFE study. The format is functional. Particulars: Lodderomyces parapsilosis. The procedure, abridged:
as §1

The test system of another assay is Candida tropicalis. Put plainly: Antifungal activity against Candida tropicalis by NCCLS M27A broth microdilution method. The format is functional. (In general: In broth dilution the organism is exposed to a series of concentrations in liquid medium.)
Assay [4] has as its system Nakaseomyces glabratus. In words: Antifungal activity against Candida glabrata isolate 3 assessed as time period for bacterial growth inhibition at 4 times MIC after 1 hr drug exposure. The format is functional. Summed up:
(§2)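 Inoculum of about 1 x 10^5 to 5 x 10^5 CFU/ml in MOPS-buffered RPMI (pH 7.0), shaken at 35°C and exposed to drug for 1 h. Cells then washed and centrifuged three times and resuspended in drug-free warm RPMI. Samples plated on SDA at 0, 2, 4, 8, 12, 24 and 48 h, with CFU counted after 48 h at 35°C. Run twice per isolate; values are means.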

Assay [5] has as its system Nakaseomyces glabratus. Put plainly: Fungicidal activity against Candida glabrata isolate 2 assessed as log reduction in bacterial count at 16 times MIC after drug exposure for 1 hr followed by washout measured after 48 hrs in the absence of drug by PAFE study. The format is functional. The procedure, abridged:
as §1

The subject of assay [6] is Pichia kudriavzevii. In words: Fungicidal activity against Candida krusei isolate 1 assessed as log reduction in bacterial count at 16 times MIC after 48 hrs by time-kill analysis. The format is functional. Particulars: isolate 1, 48 h. Summed up:
(§3)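 Isolates subcultured twice on SDA, suspended to 0.5 McFarland, giving ~1 x 10^5 to 5 x 10^5 CFU/ml in MOPS-buffered RPMI 1640 (pH 7.0) with or without drug at multiples of MIC (MIC by CLSI M27-A3). Tubes shaken at 35°C with continuous drug. Sampled at 0–48 h, diluted 10-fold and plated on SDA; CFU counted after 48 h at 35°C. Run twice per isolate; means.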

In assay [7] the test system is Candida albicans. Put plainly: Antifungal activity against Candida albicans ATCC 90028 assessed as time period for bacterial growth inhibition at 4 times MIC after 1 hr drug exposure. The format is functional. Summed up:
as §2

Assay [8] concerns Candida albicans. In words: Fungicidal activity against Candida albicans isolate 2 assessed as log reduction in bacterial count at 4 times MIC after 48 hrs by time-kill analysis. The format is functional. Particulars: isolate 2, 48 h. Summed up:
as §3

Assay [9] deals with Candida albicans. In words: Increase in susceptibility to calcofluor white in Candida albicans isolate 1 assessed as cell wall damage at MIC after 1 hr relative to control. The format is functional, organism-based. The procedure, abridged:
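Cells recovered 8 h after a 1-h drug exposure were grown to exponential phase in YPD with 1% glucose and adjusted to OD599 0.1. Undiluted and 10-fold serially diluted cultures were spotted onto YPD plates containing calcofluor white, then incubated at 30°C for 72 h. Growth compared with no-drug control cells; triplicate.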

Assay [10] deals with Candida parapsilosis. In words: Antifungal activity against Candida parapsilosis isolate A assessed as cell wall damage at MIC by Transmission electron microscopy. The format is functional, organism-based. Summed up: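 Cells recovered 8 h after a 1-h drug exposure were grown on SDA for 24 h at 35°C. Colonies fixed at 4°C in 0.1 M cacodylate (pH 7.2) with 2% glutaraldehyde and 2% paraformaldehyde, ethanol-dehydrated and embedded in Lowicryl K4M. Thin sections examined by transmission EM.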

The test system of assay [11] is Pichia kudriavzevii. Put plainly: Antifungal activity against Candida krusei by NCCLS M27A broth microdilution method. The format is functional.
Assay [12] has as its system Pichia kudriavzevii. In words: Fungicidal activity against Candida krusei isolate ATCC 6258 assessed as log reduction in bacterial count at MIC after 48 hrs by time-kill analysis. The format is functional. Particulars: isolate ATCC 6258, 48 h. Summed up:
as §3

The test system of assay [13] is Candida parapsilosis. Put plainly: Increase in susceptibility to calcofluor white in Candida parapsilosis isolate A assessed as cell wall damage at 4 times MIC after 1 hr relative to control. The format is functional, organism-based. Summed up: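 Candida given a 1-h anidulafungin pulse in MOPS-buffered RPMI 1640 (pH 7.0) at 35°C, washed three times by centrifugation, and regrown drug-free. Cells collected 8 h later, grown in YPD with 1% glucose to exponential phase, and set to OD599 0.1. Undiluted culture and 10-fold dilutions (4 µl) spotted on YPD plates with calcofluor white, then 30°C for 72 h. Triplicate; compared with no-drug cells.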

For assay [14], the system named is Nakaseomyces glabratus. In words: Antifungal activity against Candida glabrata isolate 1 by CLSI M27-A3 broth microdilution method. The format is functional. The procedure, abridged:
(§4)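 CLSI M27-A3 broth microdilution in RPMI 1640 buffered to pH 7.0 with MOPS. Starting inoculum 0.5 x 10^3 to 2.5 x 10^3 cells/ml, incubated at 35°C. MIC read as the lowest concentration giving >50% growth reduction versus control. Each isolate tested on at least three occasions.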

Assay [15] has as its system Candida albicans. In words: Fungicidal activity against Candida albicans isolate 2 assessed as log reduction in bacterial count at 4 times MIC after drug exposure for 1 hr followed by washout measured after 48 hrs in the absence of drug by PAFE study. The format is functional. Summed up:
as §1

The subject of assay [16] is Candida parapsilosis. Put plainly: Antifungal activity against Candida parapsilosis isolate A by CLSI M27-A3 broth microdilution method. The format is functional. Particulars: Lodderomyces parapsilosis. Summed up:
as §4

Assay [17] concerns Candida parapsilosis. Put plainly: Fungicidal activity against Candida parapsilosis isolate S assessed as log reduction in bacterial count at MIC after drug exposure for 1 hr followed by washout measured after 48 hrs in the absence of drug by PAFE study. The settings on record: Lodderomyces parapsilosis. The format is functional. The procedure, abridged: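 Inoculum about 1 x 10^5 to 5 x 10^5 CFU/ml in RPMI 1640 (MOPS, pH 7.0) with drug, shaken at 35°C for 1 h. Cells were then washed and centrifuged at 1,400 x g for 10 min (3 cycles) and resuspended in warm drug-free RPMI. Samples plated on SDA at 0, 2, 4, 8, 12, 24 and 48 h; CFU counted after 48 h at 35°C. Run twice per isolate; means.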

Assay [18] deals with Nakaseomyces glabratus. Put plainly: Fungicidal activity against Candida glabrata isolate 3 assessed as log reduction in bacterial count at 16 times MIC after 48 hrs by time-kill analysis. The format is functional. The settings on record: isolate 3, 48 h. Summed up: as §3
In assay [19] the test system is Candida albicans. Put plainly: Inhibition of Candida albicans isolate 1 adherence to human buccal epithelial cells at 4 times MIC after 1 hr by adherence assay relative to control. The format is functional, Epithelial cell. The procedure, abridged: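 Candida collected 8 h after a 1-h 4x MIC pulse and washout were grown on SDA for 24 h at 35°C. Buccal epithelial cells were pooled from three donors and washed in PBS. Cells (1 x 10^5/ml) were mixed 1:1 by volume with Candida (1 x 10^6/ml) and shaken 1 h at 37°C. Mixtures were filtered, washed, and Gram-stained, and Candida were counted per 100 epithelial cells. Run in duplicate on ≥2 occasions; Student's t test against unexposed controls.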

The test system of assay [20] is Candida albicans. Put plainly: Antifungal activity against Candida albicans isolate S by CLSI M27-A3 broth microdilution method. The format is functional. Summed up: as §4
In assay [21] the test system is Candida albicans. In words: Antifungal activity against Candida albicans isolate 1 coincubated with mouse J774 macrophages assessed as macrophage induced bacterial cell killing at 4 times MIC (reference value: 14 +/- 8 %). The format is functional.

Converted amounts (≈) assume the structure as drawn. The source made the active and inactive calls. Starred links: 1 amine or outer side, 2 acyl side, 3 side chain; linkers in the order of their positions; H or OH if unused. Positions of bridges follow the written chain, without caps; N, C: chain ends. Non-standard residues stand in square brackets, D forms with d. Residues, ends and D or L forms follow the SMILES beside them. *: point of attachment. pTerphenylCO(4''-OnC5H11) = CCCCCOc1ccc(-c2ccc(-c3ccc(C(=O)*)cc3)cc2)cc1; Orn(4R-OH,5R-OH) = O=C([C@H](C[C@@H](O)[C@@H](O)N[*:3])N[*:1])[*:2]; hTyr(3S-OH,4S-OH) = N[C@H](C(=O)O)[C@H](O)[C@@H](O)c1ccc(O)cc1; Pro(3S-OH,4S-Me) = C[C@H]1CN[C@H](C(=O)O)[C@H]1O; Hyp = O=C(O)[C@@H]1C[C@@H](O)CN1

A word on the MIC90: it is an inhibitory concentration at the 90% level, which refers to growth in some studies and to a panel of isolates in others. Low values mean greater potency, high ones weaker potency. As a reminder, the MIC is the smallest concentration in the dilution series that meets the test's criterion for growth inhibition. In the case of `CCCCCOc1ccc(-c2ccc(-c3ccc(C(=O)N[C@H]4C[C@@H](O)[C@@H](O)NC(=O)[C@@H]5[C@@H](O)[C@@H](C)CN5C(=O)[C@H]([C@@H](C)O)NC(=O)[C@H]([C@H](O)[C@@H](O)c5ccc(O)cc5)NC(=O)[C@@H]5C[C@@H](O)CN5C(=O)[C@H]([C@@H](C)O)NC4=O)cc3)cc2)cc1` [ANIDULAFUNGIN] ({pTerphenylCO(4''-OnC5H11)}-[Orn(4R-OH,5R-OH)]T[Hyp][hTyr(3S-OH,4S-OH)]T[Pro(3S-OH,4S-Me)]; lactam 1-C), the log reduction with Candida albicans [1] was 1.18; in the assay with Candida parapsilosis [3] it was 3.17; in the assay with Nakaseomyces glabratus [5], 2.92; in the assay on Pichia kudriavzevii [6], 3 log CFU/ml; with Candida albicans [8] it was 2.33 log CFU/ml; in the assay on Pichia kudriavzevii [12], 2.21 log CFU/ml. For the same molecule, the values for the log reduction in the assay on Candida albicans [15], in the assay with Candida parapsilosis [17] and with Nakaseomyces glabratus [18] were 1.24, 0.41 and 3.89 log CFU/ml, respectively. Further, the Time result is “>=12 hr” in the assay on Candida albicans [2], 8 h with Nakaseomyces glabratus [4] and 8 h in the assay on Candida albicans [7]. Moreover, the MIC90 with Candida tropicalis and against Pichia kudriavzevii [11] was 0.06 µg/mL (≈ 0.0526 µM) throughout. For the same molecule, the result in the assay with Candida albicans [9], in the assay on Candida parapsilosis [10] and with Candida parapsilosis [13] was Active. Besides, the MIC in the assay on Nakaseomyces glabratus [14] was determined as 0.06 µg/mL (≈ 0.0526 µM); with Candida parapsilosis [16] it was 2 µg/mL (≈ 1.75 µM); in the assay on Candida albicans [20], 0.008 µg/mL (≈ 0.00702 µM). Besides, the “inhibition (INH)” value in the assay on Candida albicans [19] stood at 58%; with Candida albicans [21], 37%.

These data come from ChEMBL document CHEMBL1671655, “Anidulafungin is fungicidal and exerts a variety of postantifungal effects against Candida albicans, C. glabrata, C. parapsilosis, and C. krusei isolates” (2009).
